Blank lines part the entries; values can stand above or below the compound they belong to. The source made the active and inactive calls. The calls are words filed in the database; no cut-off is given here.
Tests used:
[1] = target: T1, Tumor necrosis factor ligand superfamily member 11 (Mus musculus) (UniProt O35235); experiment: Inhibition of RANKL-stimulated JNK in ICR mouse BMMC assessed as reduction in c-Jun phosphorylation at 1 to 20 uM incubated for 12 hrs by Western blotting method
T1 sequence (whole entry): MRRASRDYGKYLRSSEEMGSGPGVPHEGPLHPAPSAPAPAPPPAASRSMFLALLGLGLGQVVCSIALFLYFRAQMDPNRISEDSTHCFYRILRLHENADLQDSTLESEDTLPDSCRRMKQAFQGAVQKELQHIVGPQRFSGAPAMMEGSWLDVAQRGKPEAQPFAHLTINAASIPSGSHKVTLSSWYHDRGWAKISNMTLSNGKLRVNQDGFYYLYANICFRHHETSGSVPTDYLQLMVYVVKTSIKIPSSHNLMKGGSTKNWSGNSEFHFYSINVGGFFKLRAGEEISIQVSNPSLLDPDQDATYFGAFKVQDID

[2] = target: T1, Tumor necrosis factor ligand superfamily member 11 (Mus musculus); experiment: Inhibition of RANKL-induced c-FOS protein expression in ICR mouse BMMC at 1 to 20 uM incubated for 12 hrs by Western blotting method; format: functional
[3] = target: T1, Tumor necrosis factor ligand superfamily member 11 (Mus musculus); experiment: Inhibition of RANKL-induced NFATc1 protein expression in ICR mouse BMMC at 1 to 20 uM incubated for 12 hrs by Western blotting method; format: functional
BMMC [4] = experiment: Inhibition of RANKL/M-CSF-stimulated osteoclastogenesis in ICR mouse BMMC assessed as reduction in TRAP positive multinucleated cells at 1 to 20 uM incubated for 7 days by light microscopy; format: functional
Method in brief: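 JNK inhibitor SP600125 used as reference. For blots, BMMs were incubated with RANKL 100 ng/mL for 12 h, then SP600125 for 4 h; lysates probed for phospho-c-Jun, c-Jun, c-Fos and NFATc1, with β-actin as control. For TRAP counts, BMMs were given RANKL 1 h, then SP600125 (1, 10, 20 μM) with M-CSF 30 ng/mL.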

BMMC [5] = experiment: Inhibition of RANKL/M-CSF-stimulated osteoclastogenesis in ICR mouse BMMC assessed as reduction in TRAP positive multinucleated cells at 1 to 10 uM incubated for 7 days by light microscopy; format: functional
Method in brief: (§1)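 BMMs from 6-week-old ICR mouse femurs/tibiae (M-CSF expanded; 5 × 10^5 cells/well) stimulated with RANKL 100 ng/mL for 1 h, then treated (1, 5, 10 μM) with M-CSF 30 ng/mL for 7 days. Fixed and TRAP-stained; TRAP+ cells with ≥3 nuclei counted by light microscopy. Mean ± SEM, two experiments.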

[6] = Inhibition of RANKL/M-CSF-stimulated osteoclastogenesis in ICR mouse BMMC assessed as reduction in TRAP positive multinucleated cells at 1 to 10 uM incubated for 7 days by light microscopy relative to untreated control; format: functional; method in brief: as §1
[7] = Toxicity against ICR mouse BMMC assessed as reduction in cell viability up to 100 uM after 72 hrs by WST8 assay
Method in brief: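 BMMs cultured with RANKL (100 ng/mL) and test compound at 0, 1, 5, 10 and 100 μM for 72 h. Viability read by WST-8 (CCK-8) assay.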

BMMC [8] = experiment: Inhibition of RANKL protein expression in ICR mouse BMMC co-cultured with primary osteoblasts at 1 to 10 uM incubated for 48 hrs by ELISA method; format: functional
Method in brief: (§2)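 Coculture of BMMs (3 × 10^5 cells/well) with calvarial osteoblasts from 1-day-old mice (2.5 × 10^4 cells/well). Cells prestimulated with RANKL 100 ng/mL for 1 h, then treated for 48 h with M-CSF 30 ng/mL present. RANKL measured in cell lysate and OPG in culture medium, both by ELISA. Mean ± SEM of two independent experiments; Student's t test.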

[9] = Inhibition of RANKL protein expression in ICR mouse BMMC co-cultured with primary osteoblasts at 1 to 10 uM incubated for 48 hrs by ELISA method relative to untreated control; format: functional; method in brief: as §2
Osteoblast = experiment: Increase in OPG protein expression in RANKL-stimulated mouse primary osteoblasts co-cultured with ICR mouse BMMC at 1 to 10 uM incubated for 48 hrs by ELISA method relative to untreated control; format: functional; method in brief: as §2
[10] = (§3) Inhibition of RANKL/M-CSF-stimulated TNFalpha protein expression in ICR mouse BMMC at 1 to 10 uM incubated for 48 hrs by ELISA method relative to untreated control; format: functional
Method in brief: (§4)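 BMMs (3 × 10^5 cells/well) prestimulated with RANKL 100 ng/mL for 1 h, then treated (1, 5, 10 μM) with M-CSF 30 ng/mL. Cytokines and chemokines in culture medium measured by ELISA. Methods give 7 days of treatment; legend gives 48 h. Mean ± SEM of two independent experiments; Student's t test.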

BMMC [11] = experiment: as §3; format: functional; method in brief: as §4
[12] = (§5) Inhibition of RANKL/M-CSF-stimulated IL-1beta protein expression in ICR mouse BMMC at 1 to 10 uM incubated for 48 hrs by ELISA method relative to untreated control; format: functional; method in brief: as §4
BMMC [13] = experiment: as §5; format: functional; method in brief: as §4
[14] = (§6) Inhibition of RANKL/M-CSF-stimulated IL-6 protein expression in ICR mouse BMMC at 1 to 10 uM incubated for 48 hrs by ELISA method relative to untreated control; format: functional; method in brief: as §4
BMMC [15] = experiment: as §6; format: functional; method in brief: as §4
[16] = (§7) Inhibition of RANKL/M-CSF-stimulated MCP1 protein expression in ICR mouse BMMC at 1 to 10 uM incubated for 48 hrs by ELISA method relative to untreated control; format: functional; method in brief: as §4
BMMC [17] = experiment: as §7; format: functional; method in brief: as §4
[18] = (§8) Inhibition of RANKL/M-CSF-stimulated RANTES protein expression in ICR mouse BMMC at 1 to 10 uM incubated for 48 hrs by ELISA method relative to untreated control; format: functional; method in brief: as §4
BMMC [19] = experiment: as §8; format: functional; method in brief: as §4
[20] = (§9) Inhibition of RANKL/M-CSF-stimulated MIP-1alpha protein expression in ICR mouse BMMC at 1 to 10 uM incubated for 48 hrs by ELISA method relative to untreated control; format: functional; method in brief: as §4
BMMC [21] = experiment: as §9; format: functional; method in brief: as §4
[22] = target: Transcription factor p65 (Mus musculus) (UniProt Q04207); experiment: Inhibition of RANKL-stimulated NFkappaB p65 phosphorylation in ICR mouse BMMC at 1 to 10 uM incubated for 4 hrs by Western blotting method
[23] = target: T1, Tumor necrosis factor ligand superfamily member 11 (Mus musculus); experiment: Inhibition of RANKL-stimulated IkappaBalpha degradation in ICR mouse BMMC at 1 to 10 uM incubated for 4 hrs by Western blotting method
[24] = target: T2, Nuclear factor NF-kappa-B complex (Homo sapiens) (UniProt Q00653+P19838+Q04206); experiment: Inhibition of RANKL-stimulated NFkappaB (unknown origin) expressed in ICR mouse BMMC assessed as reduction in transcriptional activity at 1 to 10 uM incubated for 12 hrs by SEAP based reporter gene assay relative to untreated control
Method in brief: (§10)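 BMMs (5 × 10^5 cells/well) stimulated with RANKL 100 ng/mL for 1 h, then transfected (Lipofectamine 2000) with 300 ng pNF-κB-SEAP-NPT (four NF-κB sites) or control SEAP-NPT. After 24 h, treated (0, 1, 5, 10 μM) for 12 h at 37 °C with M-CSF and RANKL. Supernatant SEAP fluorescence read at ex 360/em 449 nm, given as % of control. Two experiments.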

[25] = target: T2, Nuclear factor NF-kappa-B complex (Homo sapiens); experiment: Inhibition of RANKL-stimulated NFkappaB (unknown origin) expressed in ICR mouse BMMC assessed as reduction in transcriptional activity at 1 to 10 uM incubated for 12 hrs by SEAP based reporter gene assay; method in brief: as §10
[26] = target: T1, Tumor necrosis factor ligand superfamily member 11 (Mus musculus); experiment: Inhibition of RANKL-induced c-FOS mRNA expression in ICR mouse BMMC at 5 uM incubated for 12 hrs by qRT-PCR method; format: functional
Method in brief: (§11)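 BMMs stimulated with RANKL (100 ng/mL) for 12 h, then treated at the indicated times and concentrations. c-Fos and NFATc1 mRNA quantified by real-time PCR.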

[27] = target: RAC-alpha serine/threonine-protein kinase (Mus musculus) (UniProt P31750); experiment: Inhibition of RANKL-stimulated AKT phosphorylation in ICR mouse BMMC at 1 to 10 uM incubated for 12 hrs by Western blotting method
Method in brief: (§12)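 BMMs stimulated with RANKL (100 ng/mL) for 1 h, then treated for 12 h. Whole-cell lysates run on 10% SDS-PAGE and probed (1:1000) for phospho- and total AKT, ERK, JNK and p38, with ECL detection. Blots representative of at least two experiments.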

[28] = target: T1, Tumor necrosis factor ligand superfamily member 11 (Mus musculus); experiment: Inhibition of RANKL-stimulated ERK phosphorylation in ICR mouse BMMC at 1 to 10 uM incubated for 12 hrs by Western blotting method; method in brief: as §12
[29] = target: T1, Tumor necrosis factor ligand superfamily member 11 (Mus musculus); experiment: Inhibition of RANKL-stimulated JNK phosphorylation in ICR mouse BMMC at 1 to 10 uM incubated for 12 hrs by Western blotting method; method in brief: as §12
[30] = target: MAP kinase p38 (Mus musculus) (UniProt P47811+O08911+Q9WUI1+Q9Z1B7); experiment: Inhibition of RANKL-stimulated p38 phosphorylation in ICR mouse BMMC at 1 to 10 uM incubated for 12 hrs by Western blotting method; format: protein assay; method in brief: as §12
[31] = target: T1, Tumor necrosis factor ligand superfamily member 11 (Mus musculus); experiment: Inhibition of RANKL-induced NFATc1 mRNA expression in ICR mouse BMMC at 5 uM incubated for 12 hrs by qRT-PCR method; format: functional; method in brief: as §11
[32] = target: T1, Tumor necrosis factor ligand superfamily member 11 (Mus musculus); experiment: Inhibition of RANKL-induced c-FOS protein expression in ICR mouse BMMC at 1 to 10 uM incubated for 12 hrs by Western blotting method; format: functional
Method in brief: (§13)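 BMMs prestimulated with RANKL 100 ng/mL for 12 h, then treated at the indicated times and concentrations. Whole-cell lysates (20 μg/lane) run on 10% SDS-PAGE and blotted to nitrocellulose. Probed with anti-c-Fos and anti-NFATc1 (1:1000), β-actin as internal control, ECL detection.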

[33] = target: T1, Tumor necrosis factor ligand superfamily member 11 (Mus musculus); experiment: Inhibition of RANKL-induced NFATc1 protein expression in ICR mouse BMMC at 1 to 10 uM incubated for 12 hrs by Western blotting method; format: functional; method in brief: as §13

T2 sequence (P19838 whole entry, looked up): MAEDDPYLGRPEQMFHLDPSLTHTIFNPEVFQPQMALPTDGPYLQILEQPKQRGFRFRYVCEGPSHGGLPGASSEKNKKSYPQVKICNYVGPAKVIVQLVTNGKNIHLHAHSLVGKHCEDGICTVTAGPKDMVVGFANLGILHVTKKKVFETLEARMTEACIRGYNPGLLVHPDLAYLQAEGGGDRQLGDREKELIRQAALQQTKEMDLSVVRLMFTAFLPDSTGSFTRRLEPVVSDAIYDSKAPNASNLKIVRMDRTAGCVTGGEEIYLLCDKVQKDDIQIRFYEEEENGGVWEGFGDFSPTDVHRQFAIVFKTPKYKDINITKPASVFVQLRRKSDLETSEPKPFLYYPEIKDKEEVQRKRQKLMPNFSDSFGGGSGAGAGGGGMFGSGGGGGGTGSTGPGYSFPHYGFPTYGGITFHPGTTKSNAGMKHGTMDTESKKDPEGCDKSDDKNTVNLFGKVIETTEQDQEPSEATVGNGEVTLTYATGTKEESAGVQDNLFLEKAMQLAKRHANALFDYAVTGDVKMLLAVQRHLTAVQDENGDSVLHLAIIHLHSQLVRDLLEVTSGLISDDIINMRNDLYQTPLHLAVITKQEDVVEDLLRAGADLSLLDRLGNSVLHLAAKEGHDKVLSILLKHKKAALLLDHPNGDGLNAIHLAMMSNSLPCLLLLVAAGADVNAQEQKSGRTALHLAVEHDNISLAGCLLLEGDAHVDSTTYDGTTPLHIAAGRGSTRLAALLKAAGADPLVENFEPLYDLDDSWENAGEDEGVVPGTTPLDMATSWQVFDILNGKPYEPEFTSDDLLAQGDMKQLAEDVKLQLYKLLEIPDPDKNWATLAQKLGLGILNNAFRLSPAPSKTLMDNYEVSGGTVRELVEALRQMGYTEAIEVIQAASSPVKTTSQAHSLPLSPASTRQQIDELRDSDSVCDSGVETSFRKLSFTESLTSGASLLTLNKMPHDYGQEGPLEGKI
T2 sequence (Q00653 whole entry, looked up): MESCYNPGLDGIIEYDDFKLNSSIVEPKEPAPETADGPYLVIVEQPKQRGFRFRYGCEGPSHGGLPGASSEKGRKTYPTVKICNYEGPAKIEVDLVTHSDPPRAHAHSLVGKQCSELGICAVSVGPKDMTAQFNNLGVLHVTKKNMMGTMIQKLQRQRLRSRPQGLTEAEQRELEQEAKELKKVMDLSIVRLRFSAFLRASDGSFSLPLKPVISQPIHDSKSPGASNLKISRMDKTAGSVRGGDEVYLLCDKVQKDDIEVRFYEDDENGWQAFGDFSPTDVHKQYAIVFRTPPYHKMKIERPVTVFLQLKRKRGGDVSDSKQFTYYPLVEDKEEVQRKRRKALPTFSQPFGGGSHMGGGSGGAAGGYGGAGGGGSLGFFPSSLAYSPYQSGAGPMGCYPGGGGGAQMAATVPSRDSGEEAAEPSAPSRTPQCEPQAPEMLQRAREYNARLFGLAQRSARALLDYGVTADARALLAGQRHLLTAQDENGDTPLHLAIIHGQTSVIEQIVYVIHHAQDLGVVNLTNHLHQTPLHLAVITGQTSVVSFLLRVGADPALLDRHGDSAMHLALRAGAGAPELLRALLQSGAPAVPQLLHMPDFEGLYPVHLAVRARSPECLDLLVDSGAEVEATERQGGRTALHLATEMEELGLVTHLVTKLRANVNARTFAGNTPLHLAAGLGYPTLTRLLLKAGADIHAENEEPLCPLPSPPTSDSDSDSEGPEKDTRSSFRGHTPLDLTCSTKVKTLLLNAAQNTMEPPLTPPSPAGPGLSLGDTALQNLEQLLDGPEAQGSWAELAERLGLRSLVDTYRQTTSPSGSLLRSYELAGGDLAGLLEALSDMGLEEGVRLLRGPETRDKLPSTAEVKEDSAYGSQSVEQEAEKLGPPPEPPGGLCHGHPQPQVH
T2 sequence (Q04206 whole entry, looked up): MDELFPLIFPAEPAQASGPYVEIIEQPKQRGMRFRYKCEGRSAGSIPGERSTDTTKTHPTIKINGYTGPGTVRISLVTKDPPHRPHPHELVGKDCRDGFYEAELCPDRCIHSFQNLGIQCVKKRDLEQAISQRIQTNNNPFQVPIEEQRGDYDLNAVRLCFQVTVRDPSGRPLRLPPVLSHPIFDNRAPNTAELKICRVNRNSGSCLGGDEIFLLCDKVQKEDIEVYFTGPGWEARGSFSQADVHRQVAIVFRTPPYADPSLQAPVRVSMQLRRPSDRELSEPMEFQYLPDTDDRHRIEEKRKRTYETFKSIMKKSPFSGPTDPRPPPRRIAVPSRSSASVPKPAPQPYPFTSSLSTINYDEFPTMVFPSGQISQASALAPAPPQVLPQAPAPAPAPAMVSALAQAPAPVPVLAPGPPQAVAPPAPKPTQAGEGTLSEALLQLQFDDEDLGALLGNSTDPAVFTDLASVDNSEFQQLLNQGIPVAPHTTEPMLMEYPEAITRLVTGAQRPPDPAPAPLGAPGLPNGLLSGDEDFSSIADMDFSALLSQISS
RAC-alpha serine/threonine-protein kinase (Mus musculus), sequence (P31750 whole entry): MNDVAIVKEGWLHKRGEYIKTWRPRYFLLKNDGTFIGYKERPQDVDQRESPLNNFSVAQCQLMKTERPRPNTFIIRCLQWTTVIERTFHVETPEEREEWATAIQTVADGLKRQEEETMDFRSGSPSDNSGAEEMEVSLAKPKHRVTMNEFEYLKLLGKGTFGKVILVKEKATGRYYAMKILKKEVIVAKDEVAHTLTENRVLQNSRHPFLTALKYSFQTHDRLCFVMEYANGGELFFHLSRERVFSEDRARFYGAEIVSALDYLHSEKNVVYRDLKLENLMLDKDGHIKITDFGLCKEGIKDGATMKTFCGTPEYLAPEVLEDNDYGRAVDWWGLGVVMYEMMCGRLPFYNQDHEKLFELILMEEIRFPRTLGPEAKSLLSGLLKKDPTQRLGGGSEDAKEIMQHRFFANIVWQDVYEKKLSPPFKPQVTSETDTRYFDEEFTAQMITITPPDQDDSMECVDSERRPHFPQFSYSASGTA
Transcription factor p65 (Mus musculus), sequence (Q04207 whole entry): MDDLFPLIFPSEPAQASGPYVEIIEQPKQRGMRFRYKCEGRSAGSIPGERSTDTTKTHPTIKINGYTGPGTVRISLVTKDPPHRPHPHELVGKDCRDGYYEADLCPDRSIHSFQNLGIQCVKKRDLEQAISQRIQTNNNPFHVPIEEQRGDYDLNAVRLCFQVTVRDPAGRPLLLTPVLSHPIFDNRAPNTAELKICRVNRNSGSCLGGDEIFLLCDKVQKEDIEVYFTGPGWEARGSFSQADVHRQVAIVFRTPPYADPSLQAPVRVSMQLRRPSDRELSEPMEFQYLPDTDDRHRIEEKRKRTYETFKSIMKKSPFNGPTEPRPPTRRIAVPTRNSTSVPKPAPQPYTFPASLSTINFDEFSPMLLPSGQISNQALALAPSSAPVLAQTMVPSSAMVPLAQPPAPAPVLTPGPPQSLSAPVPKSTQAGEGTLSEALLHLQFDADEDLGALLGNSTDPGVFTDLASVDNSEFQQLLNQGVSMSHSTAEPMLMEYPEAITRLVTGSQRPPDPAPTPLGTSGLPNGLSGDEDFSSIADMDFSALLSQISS

SMILES: Oc1c2ccccc2c2c3c(cccc13)N=N2
- inhibition [1]: Active
- inhibition [2]: Active
- inhibition [3]: Active
- inhibition (BMMC [4]): Active

- inhibition [22]: Active
- fold change (FC) [24]: 1.3
- inhibition [25]: Dose-dependent effect
- inhibition [27]: Dose-dependent effect
- inhibition [30]: Dose-dependent effect
SMILES: COc1ccc(-c2coc3cc(O)ccc3c2=O)cc1 [FORMONONETIN]
- inhibition (BMMC [5]): Dose-dependent effect
- fold change (FC) [6]: 1.3
- Activity [7]: Non-toxic
- inhibition (BMMC [8]): Dose-dependent effect
- fold change (FC) [9]: 1.5
- fold change (FC) (Osteoblast): 1.2
- inhibition (INH) [10]: 27.1%
- inhibition (BMMC [11]): Dose-dependent effect
- inhibition (INH) [12]: 25.1%
- inhibition (BMMC [13]): Dose-dependent effect
- inhibition (INH) [14]: 9.2%
- inhibition (BMMC [15]): Dose-dependent effect
- inhibition (INH) [16]: 27.4%
- inhibition (BMMC [17]): Dose-dependent effect
- inhibition (INH) [18]: 7.1%
- inhibition (BMMC [19]): Dose-dependent effect
- inhibition (INH) [20]: 23.1%
- inhibition (BMMC [21]): Dose-dependent effect
- inhibition [23]: Active
- inhibition [26]: Active
- inhibition [28]: Dose-dependent effect
- inhibition [29]: Dose-dependent effect
- inhibition [31]: Active
- inhibition [32]: Dose-dependent effect
- inhibition [33]: Dose-dependent effect
